One molecule from ChEMBL document CHEMBL4373706, “Discovery of Inhibitors of Aurora/PLK Targets as Anticancer Agents” (J Med Chem, 2019) can be followed below.

A short description of data set [1]: Oral bioavailability in Sprague-Dawley rat at 50 mg/kg administered via gastric gavage by LC-MS/MS analysis. It is filed as ADME, organism-based. As to conditions: in vivo.
The nature of data set [2]: AUC (0 to infinity) in Sprague-Dawley rat at 50 mg/kg, po administered via gastric gavage by LC-MS/MS analysis. It is filed as ADME, organism-based. Set-up: dose 50 mg/kg, time infinity, route oral. To be noted: in vivo.
Data set [3] in a line: Solubility of the compound in DMSO. It counts as physicochemical. Summed up: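 Solubility of the compound measured at 25±0.2°C, separately in water and in DMSO; reported in µg/mL.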
The test system of data set [4] is HCT-116. Briefly: Cell cycle arrest in human HCT116 cells assessed as increase in accumulation at G2/M phase measured after 24 to 48 hrs by propidium iodide staining-based flow cytometry. It is filed as functional. For orientation: A flow cytometer gives signals particle by particle.
Data set [5] concerns HCT-116. Briefly: Inhibition of colony formation in human HCT116 cells at 10 uM incubated for 48 hrs followed by supplemented with fresh medium every 3 days for 2 weeks by crystal violet staining-based assay. It is filed as functional, cell-based.
The species entered for another data set is Homo sapiens. Briefly: Inhibition of AURKA/PLK1 in human HCT116 cells assessed as increase in histone H3 Ser10 phosphorylation measured after 24 to 48 hrs by Western blot analysis. It counts as cell-based. Background: In western blotting, separated proteins are transferred to a membrane and probed.
Data set [6] deals with Cyclin-dependent kinase 6 (Homo sapiens, UniProt Q00534). Briefly: Binding affinity to wild-type human full-length CDK6 (M1 to A326 residues) expressed in mammalian expression system measured after 1 hr by kinomescan method. To be noted: pooled result: one value given for 15 cell lines, strains, targets or settings.
The target of data set [7] is T1, Phosphatidylinositol 4,5-bisphosphate 3-kinase catalytic subunit delta isoform (Homo sapiens, UniProt O00329).
T1 sequence (O00329 whole entry): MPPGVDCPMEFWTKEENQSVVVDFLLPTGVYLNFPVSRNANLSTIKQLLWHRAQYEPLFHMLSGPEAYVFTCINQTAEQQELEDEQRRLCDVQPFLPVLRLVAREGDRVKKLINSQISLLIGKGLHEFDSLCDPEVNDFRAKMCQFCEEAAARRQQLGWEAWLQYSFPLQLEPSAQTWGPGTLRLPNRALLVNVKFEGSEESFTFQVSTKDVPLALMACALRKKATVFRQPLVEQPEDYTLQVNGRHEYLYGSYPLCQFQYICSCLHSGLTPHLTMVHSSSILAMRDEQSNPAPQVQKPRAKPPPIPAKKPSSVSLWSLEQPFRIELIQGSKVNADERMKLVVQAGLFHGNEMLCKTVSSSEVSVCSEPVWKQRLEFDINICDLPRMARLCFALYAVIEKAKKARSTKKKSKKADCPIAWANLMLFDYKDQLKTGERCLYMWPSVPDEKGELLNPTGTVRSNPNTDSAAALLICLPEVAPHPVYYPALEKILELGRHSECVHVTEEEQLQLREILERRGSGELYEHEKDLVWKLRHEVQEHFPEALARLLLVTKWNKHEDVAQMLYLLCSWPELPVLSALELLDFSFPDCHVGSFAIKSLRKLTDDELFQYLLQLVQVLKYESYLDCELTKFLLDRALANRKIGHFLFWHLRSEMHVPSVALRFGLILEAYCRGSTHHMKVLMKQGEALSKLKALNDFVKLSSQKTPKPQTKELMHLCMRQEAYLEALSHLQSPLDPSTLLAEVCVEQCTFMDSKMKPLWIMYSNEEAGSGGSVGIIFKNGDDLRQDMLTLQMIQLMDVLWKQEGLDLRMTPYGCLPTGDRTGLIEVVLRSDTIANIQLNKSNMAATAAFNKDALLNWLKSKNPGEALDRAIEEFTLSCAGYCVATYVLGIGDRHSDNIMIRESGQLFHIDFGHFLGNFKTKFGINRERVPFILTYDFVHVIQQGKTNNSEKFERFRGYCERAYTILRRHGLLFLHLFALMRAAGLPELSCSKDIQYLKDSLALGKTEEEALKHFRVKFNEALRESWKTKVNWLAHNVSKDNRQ
Briefly: Binding affinity to wild-type human partial length PIK3CD (R108 to Q1044 residues) expressed in mammalian expression system measured after 1 hr by kinomescan method. As to conditions: pooled result: one value given for 15 cell lines, strains, targets or settings.

Data set [8] has as its target T2, Mitogen-activated protein kinase 15 (Homo sapiens, UniProt Q8TD08).
T2 sequence (Q8TD08 whole entry): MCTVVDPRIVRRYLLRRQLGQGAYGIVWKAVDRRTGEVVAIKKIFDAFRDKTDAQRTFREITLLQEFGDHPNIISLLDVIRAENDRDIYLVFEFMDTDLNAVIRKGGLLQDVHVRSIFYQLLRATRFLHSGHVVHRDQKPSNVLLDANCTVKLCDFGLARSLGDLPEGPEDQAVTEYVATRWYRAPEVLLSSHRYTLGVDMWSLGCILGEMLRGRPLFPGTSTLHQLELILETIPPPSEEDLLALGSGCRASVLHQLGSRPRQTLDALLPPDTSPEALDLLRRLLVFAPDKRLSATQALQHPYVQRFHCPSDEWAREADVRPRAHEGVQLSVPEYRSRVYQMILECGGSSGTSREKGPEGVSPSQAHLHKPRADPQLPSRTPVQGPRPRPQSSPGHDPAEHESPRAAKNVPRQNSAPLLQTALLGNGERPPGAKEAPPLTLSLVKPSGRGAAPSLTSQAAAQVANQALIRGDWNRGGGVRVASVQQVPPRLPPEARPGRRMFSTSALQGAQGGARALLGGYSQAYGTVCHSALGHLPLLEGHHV
Briefly: Binding affinity to wild-type human partial length ERK8 (M1 to P437 residues) expressed in bacterial expression system measured after 1 hr by kinomescan method. As to conditions: pooled result: one value given for 7 cell lines, strains, targets or settings.

For data set [9], the target named is Serine/threonine-protein kinase PLK1 (Homo sapiens, UniProt P53350). Briefly: Binding affinity to wild-type human partial length PLK1 (A33 to F325 residues) expressed in mammalian expression system measured after 1 hr by kinomescan method. Summed up:
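KINOMEscan competition binding assay. A 321-kinase panel was first screened at 10 μM compound, and binding affinities were then determined for Aurora and PLK family members.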

The next data set relates to MCF7. Briefly: Antiproliferative activity against human MCF7 cells measured after 48 hrs by MTT assay. To be noted: MCF7, 48 h. It is filed as functional, cell-based. Summed up:
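Cells were exposed to a range of compound concentrations for 48 h. MTT reagent was then added and absorbance read at 490 nm. Viability was normalized to vehicle control set as 100%, from n = 3 independent experiments, and IC50 was taken from the dose–response curves.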

A short description of data set [10]: AUC (0 to infinity) in Sprague-Dawley rat at 10 mg/kg, iv administered […] by LC-MS/MS analysis. It is filed as ADME, organism-based. To be noted: in vivo. Set-up: dose 10 mg/kg, route intravenous, time infinity.
The subject of data set [11] is HCT-116. Briefly: Antitumor activity against human HCT116 cells xenografted in BALB/c mouse assessed as reduction in tumor growth at 5 mg/kg, iv administered every 3 days for 24 days measured at 3 days interval during compound dosing. It is filed as functional, organism-based.
Data set [12] relates to HCT-116. Briefly: Antitumor activity against human HCT116 cells xenografted in BALB/c mouse assessed as survival rate at 1 mg/kg, iv administered every 3 days for 60 days relative to control. It is filed as functional. To be noted: HCT-116, iv. For orientation: Xenograft models place foreign cells or tissue in a host animal.
Data set [13] concerns HCT-116. Briefly: Antitumor activity against human HCT116 cells xenografted in BALB/c mouse assessed as survival rate at 10 mg/kg, iv administered every 3 days for 60 days relative to control. It counts as functional. As to conditions: HCT-116, iv.
Data set [14] relates to HCT-116. Briefly: Antitumor activity against human HCT116 cells xenografted in BALB/c mouse assessed as mean survival days at 1 mg/kg, iv administered every 3 days for 60 days (reference value: 25 day). It counts as functional.

Values after ≈ are worked out from the molar mass of the structure shown. Active and inactive are the calls of the source. No cut-off for these calls is given here.

The term AUC denotes concentration integrated over time. A higher AUC goes with more exposure. In general, solubility refers to the concentration that dissolves in the medium under given conditions. The Kd is the equilibrium constant for the complex coming apart. The low end stands for a tighter complex, the high end for a looser complex. A word on the IC50: it is the concentration that gives 50% inhibition. The low end stands for inhibition by little substance, the high end for a need for much substance.

Sequence of Cyclin-dependent kinase 6 (Q00534 whole entry, the tested form may be a part, canonical isoform): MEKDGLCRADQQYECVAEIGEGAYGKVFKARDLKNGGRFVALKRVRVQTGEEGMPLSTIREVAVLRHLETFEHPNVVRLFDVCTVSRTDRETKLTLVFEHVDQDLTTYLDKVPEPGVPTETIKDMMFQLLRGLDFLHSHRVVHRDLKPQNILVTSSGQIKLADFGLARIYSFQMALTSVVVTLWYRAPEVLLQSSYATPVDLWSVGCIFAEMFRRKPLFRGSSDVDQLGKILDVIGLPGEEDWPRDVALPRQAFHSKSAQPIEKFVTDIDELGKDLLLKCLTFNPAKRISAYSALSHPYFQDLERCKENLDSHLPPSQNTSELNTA
Sequence of Serine/threonine-protein kinase PLK1 (P53350 whole entry, the tested form may be a part): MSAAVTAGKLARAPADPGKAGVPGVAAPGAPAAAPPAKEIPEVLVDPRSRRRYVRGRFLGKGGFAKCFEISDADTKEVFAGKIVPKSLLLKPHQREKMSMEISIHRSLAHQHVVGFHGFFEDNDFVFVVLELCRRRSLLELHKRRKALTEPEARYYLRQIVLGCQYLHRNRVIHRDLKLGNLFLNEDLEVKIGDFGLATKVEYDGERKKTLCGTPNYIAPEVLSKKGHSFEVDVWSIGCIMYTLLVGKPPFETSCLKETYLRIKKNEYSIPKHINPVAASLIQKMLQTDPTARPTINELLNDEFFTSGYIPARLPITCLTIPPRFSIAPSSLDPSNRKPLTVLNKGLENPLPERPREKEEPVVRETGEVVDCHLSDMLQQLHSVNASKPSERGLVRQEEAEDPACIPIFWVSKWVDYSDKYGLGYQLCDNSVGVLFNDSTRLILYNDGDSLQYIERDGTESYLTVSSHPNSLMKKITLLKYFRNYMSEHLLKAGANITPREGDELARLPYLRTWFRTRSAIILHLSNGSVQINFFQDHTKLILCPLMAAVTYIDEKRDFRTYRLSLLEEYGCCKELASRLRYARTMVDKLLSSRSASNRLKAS

As to `O=C(Nc1ccc2cc(C(=O)Nc3nccs3)ccc2c1)c1ccc(Cl)c(Cl)c1`, the F in data set [1] was determined as 65%. For the same molecule, the exposure (AUC) came to 819.495 µg·h/mL in data set [2] and 1260.761 µg·h/mL in data set [10]. The molecule also came in with a solubility in [3] of 286 µg/mL (≈ 647 µM). Further, the Activity entry in the data set with HCT-116 [4] was “Dose-dependent effect”. For the same molecule, the inhibition entry in the data set with HCT-116 [5] and in the data set listed under Homo sapiens was “Active” in each case. The dissociation constant (Kd) in [6] is 8.02 µM; in data set [7] it was 7.11 µM; in data set [8], 5.32 µM; in [9], 0.055 µM. Inhibition in the data set on MCF7 was half-maximal at 2.3 µM (IC50). Also, the outcome in the data set on HCT-116 [11] was Active. Besides, in the data set on HCT-116 [12], the survival at 1 mg/kg is greater than 25%. In addition, the survival at 10 mg/kg in the data set on HCT-116 [13] amounted to 80%. Besides, the MSD with HCT-116 [14] was 37.5 days.
